Laboratory results published in ChEMBL document CHEMBL1134326, “C-16 artemisinin derivatives and their antimalarial and cytotoxic activities: syntheses of artemisinin monomers, dimers, trimers, and tetramers by nucleophilic additions to artemisitene” (J Med Chem, 2001).
pEC50, pIC50: −log10 of the molar value.

How the values were obtained:
Plasmodium falciparum = assay: Antimalarial activity against Plasmodium falciparum; assay type: functional, organism-based
How it was run: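 P. falciparum K1 (multidrug-resistant), asexual erythrocytic stage kept in continuous in vitro culture; microculture radioisotope method after Desjardins. EC50 is the concentration giving 50% reduction in parasite growth, measured as [3H]hypoxanthine uptake. Artemisinin and dihydroartemisinin served as standards.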

BC [1] = assay: Cytotoxicity against BC cells.; assay type: functional, cell-based; conditions: Homo sapiens
How it was run: (§1)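 Colorimetric cytotoxicity assay after Skehan on KB, BC and vero cell lines. Maximum concentration tested 130 µM. Ellipticine was the positive control. IC50 is reported in µM.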

[2] = Therapeutic index(TI) as IC50 of vero cells to that of EC50; assay type: cell-based, Cricetulus griseus; conditions: chinese hamster, read-out: Ti
[3] = Cytotoxicity against KB cells.; assay type: functional, cell-based; conditions: Homo sapiens; how it was run: as §1
Vero = assay: Cytotoxicity against vero cells.; assay type: functional, cell-based; conditions: Chlorocebus sabaeus; how it was run: as §1
[4] = Therapeutic index (TI) determined as IC50 of vero cells to that of EC50; assay type: cell-based; conditions: plasmodium falciparum, read-out: TI
BC [5] = assay: Cytotoxicity against BC cells; assay type: functional, cell-based; conditions: Homo sapiens; how it was run: as §1
KB = assay: Cytotoxicity against KB cells; assay type: functional, cell-based; conditions: Homo sapiens; how it was run: as §1

SMILES | pEC50 (Plasmodium falciparum) | pIC50 (BC [1]) | selectivity ratio [2] | pIC50 [3] | pIC50 (Vero) | selectivity ratio [4] | IA (BC [5]) | IA (KB)
CCCCCCC1(CC2C(=O)OC3OC4(C)CCC5C(C)CCC2C35OO4)C(=O)OC2OC3(C)CCC4C(C)CCC1C24OO3 (stereo not given) | 8.30 | 5.89 | 5 | 5.40 | 5.60 |  |  | 
CC1CCC2C(CCC(=O)c3ccc[nH]3)C(=O)OC3OC4(C)CCC1C32OO4 (stereo not given) | 8.06 |  |  |  | < 3.89 | > 1.5 | Cytotoxic | Cytotoxic
C[C@@H]1CC[C@H]2[C@@H](Cc3cccc(F)c3)C(=O)O[C@@H]3O[C@]4(C)CC[C@@H]1[C@]32OO4 | 7.68 |  |  |  | < 3.89 | 6.3 | Cytotoxic | Cytotoxic
C[C@@H]1CC[C@H]2C(CCC(=O)c3ccccc3)C(=O)O[C@@H]3O[C@]4(C)CC[C@@H]1C32OO4 (stereo not given in full) | 7.89 |  |  |  | < 3.89 | > 1 | Cytotoxic | Cytotoxic
CCC[C@H]1C(=O)O[C@@H]2O[C@]3(C)CC[C@H]4[C@H](C)CC[C@@H]1[C@@]24OO3 | 8.20 |  |  |  | < 3.89 | > 2.1 | Cytotoxic | Cytotoxic
COC(=O)C(C)(C)CC1C(=O)O[C@@H]2OC3(C)CC[C@H]4[C@H](C)CC[C@@H]1[C@@]24OO3 (single isomer, unassigned) | < 7.58 |  |  |  | < 3.89 | > 5 | Cytotoxic | Cytotoxic
CCCC[C@H]1C(=O)O[C@@H]2O[C@]3(C)CC[C@H]4[C@H](C)CC[C@@H]1[C@@]24OO3 | 7.95 |  |  |  | < 3.89 | > 1.2 | Cytotoxic | Cytotoxic
CCCCC[C@H]1C(=O)O[C@@H]2O[C@]3(C)CC[C@H]4[C@H](C)CC[C@@H]1[C@@]24OO3 | 8.05 |  |  |  | < 3.89 | > 1.5 | Cytotoxic | Cytotoxic
C[C@@H]1CC[C@H]2[C@@H](Cc3ccc(F)cc3)C(=O)O[C@@H]3O[C@]4(C)CC[C@@H]1[C@]32OO4 | 8.17 |  |  |  | < 3.89 | 1.9 | Cytotoxic | Cytotoxic
C[C@@H]1CC[C@H]2C(CCC(=O)c3ccc[nH]3)C(=O)O[C@@H]3O[C@]4(C)CC[C@@H]1[C@]32OO4 (stereo not given in full) | 7.61 |  |  |  | < 3.89 | > 5.2 | Cytotoxic | Cytotoxic
CCCC1(CC2C(=O)OC3OC4(C)CCC5C(C)CCC2C35OO4)C(=O)OC2OC3(C)CCC4C(C)CCC1C24OO3 (stereo not given) | 8.36 |  |  |  | < 3.89 | > 3 | Cytotoxic | Cytotoxic
